The results in this text go back to ChEMBL document CHEMBL3526089, “Selective mechanism-based inactivation of CYP3A4 by CYP3cide (PF-04981517) and its utility as an in vitro tool for delineating the relative roles of CYP3A4 versus CYP3A5 in the metabolism of drugs” (Drug Metab Dispos, 2012).

Holding throughout (type): ADME
The target of series [1] is T1, CYP3A5 (Homo sapiens, UniProt P20815). The series is described as follows: Time dependent inhibition of testosterone 6beta-hydroxylase activity of human recombinant CYP3A5 in presence of human P450 oxidoreductase and b5 assessed as decrease in enzyme activity at 2 uM preincubated for 30 mins by IC25-shift assay. To be noted: recombinant CYP3A5 with human P450 oxidoreductase and b5, probe testosterone (6beta-hydroxylation). An outline of the steps: (§1)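 IC25-shift assay. Pooled HLMs or recombinant CYP3A4/3A5/3A7 were preincubated 30 min at 37°C with CYP3cide, with or without NADPH (1.3 mM) (N=2). Mixture diluted 10-fold into probe substrate (~KM) at 37°C. Metabolites analysed by LC/MS/MS. Readout: % decrease in activity vs control.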

The target in series [2] is CYP3A4 (Homo sapiens, UniProt P08684). The series is described as follows: Time dependent inhibition of midazolam 1'-hydroxylase activity of human recombinant CYP3A4 harboring human P450 oxidoreductase and b5 assessed as decrease in enzyme activity at 0.050 uM preincubated for 30 mins by IC25-shift assay. As to conditions: recombinant CYP3A4 with human P450 oxidoreductase and b5, probe midazolam (1'-hydroxylation). An outline of the steps:
as §1

Series [3] concerns CYP3A5*1/*1. Nature of the series: Inhibition of CYP3A5*1/*1 in human liver microsomes assessed as midazolam 1'-hydroxylase activity at 0.56 uM after 10 mins. As to conditions: liver microsomes (CYP3A5*1/*1 genotype), probe midazolam (1'-hydroxylation). The essentials:
(§2)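 Genotyped individual HLMs (0.1 mg/ml) preincubated at 37°C with CYP3cide (0–1.3 μM; 10 min in the two-donor study, 5 min in the 30-donor study), with or without 1.3 mM NADPH (N=3). Mixture diluted 20-fold into 23 μM midazolam for 6 min. 1'-OH-midazolam measured. Readout: % of vehicle/no-NADPH control activity.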
A general note: Microsomes from liver hold many membrane-bound enzymes, among them those of drug oxidation.

The target of series [4] is T2, Cytochrome P450 3A4 (Homo sapiens, UniProt P08684). The series is described as follows: Reversible inhibition of midazolam 1'-hydroxylase activity of human recombinant CYP3A4 harboring human P450 oxidoreductase and b5. An outline of the steps:
(§3)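 IC50 was measured with baculovirus-expressed CYP3A4 plus POR and cytochrome b5 (P450:reductase:b5 1:5:7), with substrate at its experimentally derived KM, in duplicate. Enzyme was 0.010 mg/ml for midazolam 1'-hydroxylation and 0.020 mg/ml for testosterone 6β-hydroxylation.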

For series [5], the target named is Cytochrome P450 2C19 (Homo sapiens, UniProt P33261). Nature of the series: Reversible inhibition of human CYP2C19 S-mephenytoin 4'-hydroxylase activity. The essentials:
(§4)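 Reversible IC50 with pooled HLM or recombinant CYP3A7 (with POR and b5), protein 0.010–0.10 mg/ml depending on isoform. Probe substrate at its experimentally derived KM. Metabolite formation measured by LC/MS/MS. IC50 determinations run in duplicate.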

Series [6] concerns the target CYP2B6 (Homo sapiens, UniProt P20813). The series is described as follows: Time dependent inhibition of human CYP2B6 bupropion hydroxylase activity assessed as decrease in enzyme activity at 100 uM preincubated for 30 mins by IC25-shift assay. As to conditions: probe bupropion (hydroxylation). The essentials: as §1
Series [7] has as its target T2, Cytochrome P450 3A4. The series is described as follows: Reversible inhibition of testosterone 6beta-hydroxylase activity of human recombinant CYP3A4 in presence of human P450 oxidoreductase and b5. The essentials: as §3
Series [8] concerns the target T3, Cytochrome P450 3A5 (Homo sapiens, UniProt P20815). Nature of the series: Drug metabolism assessed as human recombinant CYP3A5 in presence of human P450 oxidoreductase and b5-mediated 1-((3S)-1-(1-methyl-3-(1-methyl-5-p-tolyl-1H-pyrazol-4-yl)-1H-pyrazolo[3,4-d]pyrimidin-4-yl)pyrrolidin-3-yl)-2,3,4,5-tetrahydropyridinium formation at 10 uM by HPLC-MS analysis in presence of NADPH. As to conditions: recombinant enzyme. The essentials:
(§5)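 Recombinant CYP3A4 or CYP3A5 (50 pmol/ml final) added, without preincubation, to 10 µM CYP3cide with NADPH (final 1 mM) in 100 mM phosphate pH 7.4. Trapping incubations also held 200 µM KCN or 5 mM GSH (final). Incubated 1 h at 37°C, quenched with acetonitrile, dried, reconstituted. Metabolites analysed by LC/Orbitrap ESI-MS.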

Series [9] deals with Cytochrome P450 2C8 (Homo sapiens, UniProt P10632). Nature of the series: Reversible inhibition of human CYP2C8 paclitaxel 6alpha-hydroxylase activity. An outline of the steps:
as §4

Series [10] deals with Cytochrome P450 2B6 (Homo sapiens, UniProt P20813). The series is described as follows: Reversible inhibition of human CYP2B6 bupropion hydroxylase activity. The essentials:
as §4

The target of series [11] is T4, CYP3A (Homo sapiens, UniProt P08684+P20815+P24462+Q9HB55). The series is described as follows: Time dependent inhibition of human CYP3A midazolam 1'-hydroxylase activity assessed as decrease in enzyme activity at 1 uM preincubated for 30 mins by IC25-shift assay. As to conditions: probe midazolam (1'-hydroxylation). An outline of the steps:
as §1

The test system of series [12] is CYP3A5*3/*3. Nature of the series: Time dependent inhibition of CYP3A5*3/*3 in human liver microsomes assessed as midazolam 1'-hydroxylase activity at 0.56 uM after 10 mins by dilution method. As to conditions: human liver microsomes (CYP3A5*3/*3 genotype), probe midazolam (1'-hydroxylation). An outline of the steps:
as §2

Series [13] has as its system CYP3A5*1/*1. Nature of the series: Time dependent inhibition of CYP3A5*1/*1 in human liver microsomes assessed as midazolam 1'-hydroxylase activity at 0.56 uM after 10 mins by dilution method. To be noted: liver microsomes (CYP3A5*1/*1 genotype), probe midazolam (1'-hydroxylation). An outline of the steps:
as §2

Series [14] deals with T1, CYP3A5. The series is described as follows: Time dependent inhibition of midazolam 1'-hydroxylase activity of human recombinant CYP3A5 harboring human P450 oxidoreductase and b5 assessed as decrease in enzyme activity at 2 uM preincubated for 30 mins by IC25-shift assay. To be noted: recombinant CYP3A5 with human P450 oxidoreductase and b5, probe midazolam (1'-hydroxylation). An outline of the steps: as §1

For series [15], the target named is T4, CYP3A. The series is described as follows: Time dependent inhibition of human CYP3A testosterone 6beta-hydroxylase activity assessed as decrease in enzyme activity at 5 uM preincubated for 30 mins by IC25-shift assay. As to conditions: probe testosterone (6beta-hydroxylation). The essentials:
as §1

Series [16] addresses CYP2C9 (Homo sapiens, UniProt P11712). Nature of the series: Time dependent inhibition of human CYP2C9 diclofenac 4'-hydroxylase activity assessed as decrease in enzyme activity at 100 uM preincubated for 30 mins by IC25-shift assay. As to conditions: probe diclofenac (4'-hydroxylation). The essentials: as §1
The target of series [17] is T2, Cytochrome P450 3A4. The series is described as follows: Drug metabolism assessed as human recombinant CYP3A4 in presence of human P450 oxidoreductase and b5-mediated 1-((3S)-1-(1-methyl-3-(1-methyl-5-p-tolyl-1H-pyrazol-4-yl)-1H-pyrazolo[3,4-d]pyrimidin-4-yl)pyrrolidin-3-yl)-2,3,4,5-tetrahydropyridinium formation at 10 uM by HPLC-MS analysis in presence of NADPH. To be noted: recombinant enzyme. An outline of the steps: as §5

Series [18] has as its target T3, Cytochrome P450 3A5. The series is described as follows: Inhibition of testosterone 6beta-hydroxylase activity of human recombinant CYP3A5 in presence of human P450 oxidoreductase and b5 assessed as decrease in enzyme activity preincubated for 30 mins by LC-MS/MS analysis. An outline of the steps: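 rCYP3A5 with POR and b5 (0.010 mg/ml for midazolam, 0.020 mg/ml for testosterone) preincubated 30 min at 37°C with 2 µM inhibitor, ±NADPH (1.3 mM), N=2. Mixture then diluted 10-fold into probe substrate at ~KM at 37°C. Activity expressed as percent of control remaining, reported as decrease in activity.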

The target of series [19] is CYP3A7 (Homo sapiens, UniProt P24462). Nature of the series: Time dependent inhibition of midazolam 1'-hydroxylase activity of human recombinant CYP3A7 harboring human P450 oxidoreductase and b5 assessed as decrease in enzyme activity at 100 uM preincubated for 30 mins by IC25-shift assay. To be noted: recombinant CYP3A7 with human P450 oxidoreductase and b5, probe midazolam (1'-hydroxylation). The essentials: as §1
CYP3A7, sequence (P24462 whole entry): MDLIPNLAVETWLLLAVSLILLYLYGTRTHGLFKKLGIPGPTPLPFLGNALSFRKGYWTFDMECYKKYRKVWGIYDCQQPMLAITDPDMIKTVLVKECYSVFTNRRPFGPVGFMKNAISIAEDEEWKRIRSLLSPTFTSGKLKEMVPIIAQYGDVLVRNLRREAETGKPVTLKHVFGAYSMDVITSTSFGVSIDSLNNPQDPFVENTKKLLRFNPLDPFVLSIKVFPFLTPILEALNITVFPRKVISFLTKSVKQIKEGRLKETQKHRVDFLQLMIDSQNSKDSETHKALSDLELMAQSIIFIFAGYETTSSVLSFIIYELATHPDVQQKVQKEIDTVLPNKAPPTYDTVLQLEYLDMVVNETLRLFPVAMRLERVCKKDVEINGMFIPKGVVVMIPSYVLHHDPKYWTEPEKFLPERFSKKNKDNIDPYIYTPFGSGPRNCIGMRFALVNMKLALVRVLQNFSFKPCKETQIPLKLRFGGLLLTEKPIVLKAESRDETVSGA

T2 sequence (P08684 whole entry): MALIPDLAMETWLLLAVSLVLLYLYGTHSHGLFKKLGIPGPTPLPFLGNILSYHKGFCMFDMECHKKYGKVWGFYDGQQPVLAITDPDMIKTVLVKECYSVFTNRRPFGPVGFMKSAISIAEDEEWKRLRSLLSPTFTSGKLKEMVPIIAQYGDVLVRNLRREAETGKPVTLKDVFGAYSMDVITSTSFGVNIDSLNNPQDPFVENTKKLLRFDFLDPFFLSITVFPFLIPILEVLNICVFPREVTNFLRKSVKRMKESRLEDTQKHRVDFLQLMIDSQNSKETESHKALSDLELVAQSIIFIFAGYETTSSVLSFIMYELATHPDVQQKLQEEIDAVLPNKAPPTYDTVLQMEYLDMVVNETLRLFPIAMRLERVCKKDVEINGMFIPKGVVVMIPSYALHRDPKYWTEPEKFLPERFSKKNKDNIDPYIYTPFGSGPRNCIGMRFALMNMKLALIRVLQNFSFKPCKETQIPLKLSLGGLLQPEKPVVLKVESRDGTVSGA
T1 sequence (P20815 whole entry): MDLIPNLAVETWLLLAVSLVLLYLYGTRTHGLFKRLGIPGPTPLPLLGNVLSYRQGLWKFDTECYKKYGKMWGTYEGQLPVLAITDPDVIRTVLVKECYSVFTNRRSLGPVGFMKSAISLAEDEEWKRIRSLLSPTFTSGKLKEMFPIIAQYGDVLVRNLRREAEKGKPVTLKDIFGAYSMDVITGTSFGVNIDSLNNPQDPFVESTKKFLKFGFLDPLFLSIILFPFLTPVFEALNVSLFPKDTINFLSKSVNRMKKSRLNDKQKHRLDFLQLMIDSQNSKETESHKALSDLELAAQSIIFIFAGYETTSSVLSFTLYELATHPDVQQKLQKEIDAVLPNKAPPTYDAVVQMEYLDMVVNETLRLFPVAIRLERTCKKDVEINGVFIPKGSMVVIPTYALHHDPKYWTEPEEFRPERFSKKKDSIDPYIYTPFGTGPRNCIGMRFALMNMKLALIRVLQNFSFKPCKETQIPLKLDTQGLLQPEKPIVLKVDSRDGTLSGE
T3 sequence (P20815 whole entry): as above
Cytochrome P450 2C8, sequence (P10632 whole entry): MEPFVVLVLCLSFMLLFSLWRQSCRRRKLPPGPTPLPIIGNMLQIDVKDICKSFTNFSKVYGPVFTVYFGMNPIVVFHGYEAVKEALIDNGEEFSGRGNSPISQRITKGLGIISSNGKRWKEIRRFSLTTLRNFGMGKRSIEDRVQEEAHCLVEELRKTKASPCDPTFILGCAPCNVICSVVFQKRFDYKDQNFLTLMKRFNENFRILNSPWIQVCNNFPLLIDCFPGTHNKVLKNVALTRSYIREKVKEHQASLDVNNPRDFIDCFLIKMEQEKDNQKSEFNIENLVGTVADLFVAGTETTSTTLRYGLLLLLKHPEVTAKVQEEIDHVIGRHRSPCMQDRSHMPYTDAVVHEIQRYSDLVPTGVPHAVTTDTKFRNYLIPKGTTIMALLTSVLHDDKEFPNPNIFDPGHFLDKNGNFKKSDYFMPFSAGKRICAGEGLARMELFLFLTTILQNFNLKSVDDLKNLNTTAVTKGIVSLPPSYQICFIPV
CYP2C9, sequence (P11712 whole entry): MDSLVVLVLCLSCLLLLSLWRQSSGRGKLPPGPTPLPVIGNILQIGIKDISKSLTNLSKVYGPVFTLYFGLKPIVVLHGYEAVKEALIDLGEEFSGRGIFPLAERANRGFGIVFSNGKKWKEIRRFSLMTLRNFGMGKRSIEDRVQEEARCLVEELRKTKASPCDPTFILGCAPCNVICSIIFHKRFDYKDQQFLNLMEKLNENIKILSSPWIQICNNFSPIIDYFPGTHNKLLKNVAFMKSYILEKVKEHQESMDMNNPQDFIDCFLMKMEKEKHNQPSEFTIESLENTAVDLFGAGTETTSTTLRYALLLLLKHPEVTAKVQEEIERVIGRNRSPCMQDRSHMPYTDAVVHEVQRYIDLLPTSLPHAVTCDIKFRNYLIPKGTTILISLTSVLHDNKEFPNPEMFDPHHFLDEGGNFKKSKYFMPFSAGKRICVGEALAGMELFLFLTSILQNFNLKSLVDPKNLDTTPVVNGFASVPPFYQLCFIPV
CYP3A4, sequence (P08684 whole entry): as the sequence (P08684 whole entry) above
Cytochrome P450 2B6, sequence (P20813 whole entry): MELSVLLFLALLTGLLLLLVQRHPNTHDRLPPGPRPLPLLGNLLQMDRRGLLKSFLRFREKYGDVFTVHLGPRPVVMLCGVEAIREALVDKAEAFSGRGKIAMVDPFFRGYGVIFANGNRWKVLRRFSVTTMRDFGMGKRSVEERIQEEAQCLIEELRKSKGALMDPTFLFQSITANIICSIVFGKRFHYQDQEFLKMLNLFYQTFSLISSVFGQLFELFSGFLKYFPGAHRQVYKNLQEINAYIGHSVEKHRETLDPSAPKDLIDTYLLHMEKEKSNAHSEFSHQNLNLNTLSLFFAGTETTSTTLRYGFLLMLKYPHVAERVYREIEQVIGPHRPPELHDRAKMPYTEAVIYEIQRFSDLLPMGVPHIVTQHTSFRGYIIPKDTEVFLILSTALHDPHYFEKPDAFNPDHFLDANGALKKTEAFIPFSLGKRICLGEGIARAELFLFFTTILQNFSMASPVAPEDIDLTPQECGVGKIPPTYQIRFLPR
CYP2B6, sequence (P20813 whole entry): as above
Cytochrome P450 2C19, sequence (P33261 whole entry, canonical isoform): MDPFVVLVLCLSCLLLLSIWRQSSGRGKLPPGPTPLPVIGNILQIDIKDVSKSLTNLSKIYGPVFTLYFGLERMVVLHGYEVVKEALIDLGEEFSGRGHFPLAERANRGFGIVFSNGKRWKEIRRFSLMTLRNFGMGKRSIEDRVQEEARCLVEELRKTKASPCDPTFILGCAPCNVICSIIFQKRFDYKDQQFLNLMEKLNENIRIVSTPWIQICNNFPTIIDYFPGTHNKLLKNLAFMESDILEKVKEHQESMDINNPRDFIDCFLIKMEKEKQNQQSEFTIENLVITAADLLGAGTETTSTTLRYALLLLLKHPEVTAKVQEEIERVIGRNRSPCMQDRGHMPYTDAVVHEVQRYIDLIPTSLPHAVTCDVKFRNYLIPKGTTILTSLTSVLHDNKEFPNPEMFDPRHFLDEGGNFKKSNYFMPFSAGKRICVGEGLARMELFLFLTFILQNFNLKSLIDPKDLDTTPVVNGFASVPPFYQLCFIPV

The inhibition is how much of the control response was suppressed. For orientation: IC50 means the concentration at which inhibition is half-maximal. In general, Ki refers to a dissociation constant, usually derived from enzyme kinetics or from competition with a known ligand. As for `Cc1ccc(-c2c(-c3nn(C)c4ncnc(N5CC[C@H](N6CCCCC6)C5)c34)cnn2C)cc1`, the inhibition at 30 min, 2 µM in series [1] was 71%; in [14] it was 61%. Moreover, the inhibition at 30 min, 0.05 µM in series [2] amounted to 87%. The inhibition at 10 min, 0.56 µM in series [3] came out at 23%; in series [12], 0.4%; in series [13], 0.4%. Also, the IC50 in series [4] turned out to be 0.03 µM; in [5], 77 µM; in [7], 0.69 µM; in series [9] it was 78 µM; in series [10], 88 µM. Besides, the inhibition at 30 min, 100 µM in [6] worked out at 2.4%; in [16] it was 5.4%; in [19] it was 15%. Besides, the Drug metabolism entry in [8] and in series [17] was “metabolite_detected” in each case. For the same molecule, the inhibition at 30 min, 1 µM in series [11] came to 47%. For the same molecule, the inhibition at 30 min, 5 µM in [15] came to 53%. Moreover, in [18], the Ki is 1.2 µM.
